Among the data in ChEMBL document CHEMBL1151860, “Asymmetric synthesis and biological evaluation of Danshensu derivatives as anti-myocardial ischemia drug candidates” (Bioorg Med Chem, 2009) are Activity values, retold here.

Calls of active or inactive are those of the source. No cut-off for these calls is given here.

Experiment [1] in a line: Antiapoptotic activity against hypoxia-induced morphological changes in Sprague-Dawley rat NRVM assessed as decrease in nuclear condensation at 1 umol/l by Heochst dye relative to hypoxia induced control. The format is functional. In a few lines: (§1)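 Cultured neonatal rat ventricular myocytes (trypsin-dissociated, 2 h preplating, DMEM/10% FBS with 5-bromo-deoxyuridine, 37 °C, 5% CO₂) were pretreated 12 h with compound after 48 h culture, then made hypoxic for 5 h. Nuclei were Hoechst-stained to score shrinkage and condensation.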

For experiment [2], the species on record is Rattus norvegicus. Briefly: Cytoprotective effect against hypoxia-induced Sprague-Dawley rat NRVM assessed as increase in cell viability pretreated for 12 hrs before hypoxia induction at 1 umol/L measured after 5 hrs by MTT assay relative to control. The class given is functional. The method, boiled down: (§2)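 Neonatal rat ventricular myocytes were obtained by trypsin digestion, preplated for 2 h, then seeded at 1 × 10⁶ cells/ml in DMEM with 10% FBS, penicillin/streptomycin and 5-bromo-deoxyuridine at 37 °C, 5% CO₂. After 48 h they were given compound for 12 h, then 5 h hypoxia. Viability was read by MTT and damage by LDH leakage; means SE.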
For orientation: Formazan colour is commonly taken as a measure of viable cells.

The species named for experiment [3] is Rattus norvegicus. Nature of the experiment: Antioxidant activity against hypoxia-induced lipid peroxidation in Sprague-Dawley rat NRVM assessed as decrease in malondialdehyde content at 1 umol/l relative to hypoxia control. The class given is functional.
The subject of experiment [4] is Rattus norvegicus. Nature of the experiment: Cardioprotective effect in Sprague-Dawley rat myocardial infarction model assessed as decrease in serum malondialdehyde level at 15 to 60 mg/kg, ip treated 7 days before myocardial infarction surgery and after 2 days once daily. The format is functional, organism-based. The method, boiled down:
(§3)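 Male Sprague-Dawley rats (230–250 g) were anaesthetised with chloral hydrate (60 mg/kg ip), intubated and ventilated, and the left coronary artery ligated; sham rats were not ligated. Drug at 15, 30 or 60 mg/kg ip was given once daily from 7 days before to 2 days after surgery. Serum LDH, CK, SOD and MDA were measured by diagnostic kit; means SE, n = 6, P < 0.05.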

Experiment [5] is described as follows: Antiapoptotic activity against hypoxia-induced Sprague-Dawley rat NRVM assessed as increase in bcl2 mRNA level at 1 umol/l by RT-PCR. The class given is functional.
A short description of experiment [6]: Antiapoptotic activity against hypoxia-induced Sprague-Dawley rat NRVM assessed as decrease in bax protein level at 1 umol/l by Western blot analysis. The class given is functional.
Experiment [7] concerns Rattus norvegicus. Nature of the experiment: Cardioprotective effect in Sprague-Dawley rat myocardial infarction model assessed as decrease in infarct size at 30 mg/kg, ip treated 7 days before myocardial infarction surgery and after 2 days once daily by TTC staining. The format is functional, organism-based. On the set-up: dose 30 mg/kg. To be noted: Myocardium. The method, boiled down: (§4)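 Male Sprague-Dawley rats (230–250 g), anaesthetised with 7% chloral hydrate (60 mg/kg ip), intubated and ventilated; left coronary artery ligated (sham: no ligation). Five randomised groups: MI, sham, MI plus drug at 15, 30 or 60 mg/kg ip once daily. Hearts excised 2 days post-ligation, ventricles cut into five transverse slices, 1% TTC at 37 °C for 15 min; unstained area taken as infarct. Means SE.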

The subject of experiment [8] is Rattus norvegicus. Briefly: Cardioprotective effect in Sprague-Dawley rat myocardial infarction model assessed as decrease in serum creatine kinase level at 15 to 60 mg/kg, ip treated 7 days before myocardial infarction surgery and after 2 days once daily. The class given is functional, organism-based. The method, boiled down: as §3
In experiment [9] the test system is Rattus norvegicus. Nature of the experiment: Cardioprotective effect in Sprague-Dawley rat myocardial infarction model assessed as increase in serum SOD level at 15 to 60 mg/kg, ip treated 7 days before myocardial infarction surgery and after 2 days once daily. The class given is functional, organism-based. In a few lines: as §3
Experiment [10] is described as follows: Antiapoptotic activity against hypoxia-induced Sprague-Dawley rat NRVM assessed as decrease in caspase 3 mRNA level at 1 umol/l by RT-PCR. The class given is functional.
The nature of experiment [11]: Antiapoptotic activity against hypoxia-induced morphological changes in Sprague-Dawley rat NRVM assessed as decrease in nuclei shrunk at 1 umol/l by Heochst dye relative to hypoxia induced control. The format is functional. In a few lines: as §1
The subject of experiment [12] is Rattus norvegicus. Nature of the experiment: Cardioprotective effect in Sprague-Dawley rat myocardial infarction model assessed as decrease in infarct size at 60 mg/kg, ip treated 7 days before myocardial infarction surgery and after 2 days once daily by TTC staining. On the set-up: dose 60 mg/kg. The class given is functional, organism-based. The settings on record: Myocardium. In a few lines:
as §4

The species named for experiment [13] is Rattus norvegicus. Nature of the experiment: Cytoprotective effect against hypoxia-induced Sprague-Dawley rat NRVM assessed as decrease in LDH leakage pretreated for 12 hrs before hypoxia induction at 1 umol/L relative to control. The class given is functional. In a few lines: as §2
Experiment [14] concerns Rattus norvegicus. Briefly: Cardioprotective effect in Sprague-Dawley rat myocardial infarction model assessed as decrease in infarct size at 15 mg/kg, ip treated 7 days before myocardial infarction surgery and after 2 days once daily by TTC staining. The class given is functional, organism-based. More on the design: dose 15 mg/kg. To be noted: Myocardium. In a few lines:
as §4

Experiment [15] is described as follows: Antiapoptotic activity against hypoxia-induced Sprague-Dawley rat NRVM assessed as increase in bcl2 protein level at 1 umol/l by Western blot analysis. The format is functional. The method, boiled down:
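Myocytes were pretreated 12 h, then made hypoxic for 5 h and lysed at the end of hypoxia. Lysates were spun at 10,000 r/min for 10 min and protein quantified by BCA. Samples were transferred to PVDF and blocked 2 h at RT in TBS with 5% skim milk. For bcl-2, blots were probed 1 h at RT with rabbit anti-rat polyclonal antibody in TBS-T.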
In general terms: A western blot detects proteins with antibodies after separation by electrophoresis.

The test system of experiment [16] is Rattus norvegicus. Briefly: Cardioprotective effect in Sprague-Dawley rat myocardial infarction model assessed as decrease in serum LDH level at 15 to 60 mg/kg, ip treated 7 days before myocardial infarction surgery and after 2 days once daily. The format is functional, organism-based. In a few lines:
as §3

Experiment [17] in a line: Antiapoptotic activity against hypoxia-induced Sprague-Dawley rat NRVM assessed as decrease in bax mRNA level at 1 umol/l by RT-PCR. The class given is functional.
The species entered for experiment [18] is Rattus norvegicus. Nature of the experiment: Cytoprotective effect against hypoxia-induced Sprague-Dawley rat NRVM assessed as decrease in cellular damage pretreated for 12 hrs before hypoxia induction at 1 umol/L. The class given is functional.

As to `CC(=O)O/C(=C\c1ccc(O)c(O)c1)C(=O)O`, the result in [1], in [2], in experiment [3], in [4], in experiment [5] and in [6] was Active. Moreover, the result in experiment [8], in [9], in [10], in experiment [11], in experiment [12] and in [13] was Active. Moreover, the outcome in experiment [15], in experiment [16] and in [17] was Active. Besides, the result in [7] and in [14] was inactive.

For `COC(=O)[C@@H](Cc1ccc2c(c1)OCO2)OC(C)=O`, the outcome in [2], in experiment [18], in experiment [3] and in [13] was Active.

`COC(=O)C(Cc1ccc2c(c1)OCO2)OC(C)=O` (racemic): the result in experiment [2] and in [13] was Active.

Regarding `COC(=O)C(Cc1ccc(OC(C)=O)c(OC(C)=O)c1)OC(C)=O` (racemic), the result in experiment [2] and in [13] was Active.

As to `COC(=O)[C@@H](Cc1ccc(OC(C)=O)c(OC(C)=O)c1)OC(C)=O`, the outcome in [1], in [2], in experiment [18], in [3], in experiment [5] and in experiment [6] was Active. Also, the result in experiment [10], in [11], in experiment [13], in experiment [15] and in experiment [17] was Active.
